ChEMBL document CHEMBL5712911, “A homogeneous bioluminescent immunoassay to probe cellular signaling pathway regulation” (Commun Biol, 2020)
Activity calls are given as the source filed them. The calls are words filed in the database; no cut-off is given here.

Key:
[1] = system: MCF7; assay: Inhibition of IKK in human MCF7 cells assessed as reduction in IL-1beta-induced p65 phosphorylation at serine 536 residue preincubated for 1 hr followed by IL-1beta-stimulation and measured after 10 mins by NanoBiT cell-based immunoassay; details: time 70.0 min
[2] = system: MCF7; assay: Inhibition of IKK in human MCF7 cells assessed as reduction in TNFalpha-induced p65 phosphorylation at serine 536 residue at 10 uM preincubated for 1 hr followed by TNFalpha-stimulation and measured after 10 mins by NanoBiT cell-based immunoassay; details: time 70.0 min
[3] = system: MCF7; assay: Inhibition of IKK in human MCF7 cells assessed as reduction in TNFalpha-induced IkappaBalpha degradation preincubated for 1 hr followed by TNFalpha-stimulation and measured after 30 mins by NanoBiT cell-based immunoassay; details: time 1.5 hrs
Procedure, shortened: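 MCF-7 cells (50,000/well, seeded overnight) were preincubated 1 h with graded inhibitor concentrations, then stimulated with TNFα (50 ng per ml, 30 min). Digitonin lysis was followed by NanoBiT total IκBα immunoassay: a rabbit/mouse primary pair plus SmBiT/LgBiT-labelled secondaries for 90 min at 23 °C, then Nano-Glo substrate and luminescence read. IC50 was taken from the dose–response.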

[4] = system: HeLa; assay: Inhibition of IKK in human HeLa cells assessed as reduction in TNFalpha-induced IkappaBalpha phosphorylation at serine 32 residue preincubated for 1 hr followed by TNFalpha-stimulation and measured after 10 mins by NanoBiT cell-based immunoassay; details: time 70.0 min
[5] = system: MCF7; assay: Inhibition of IKK in human MCF7 cells assessed as effect on TNFalpha-induced p65 expression at 10 uM preincubated for 1 hr followed by TNFalpha-stimulation and measured after 10 mins by NanoBiT cell-based immunoassay; details: time 70.0 min
[6] = system: Primary mammary epithelial cell; assay: Inhibition of IKK in human primary mammary epithelial cells assessed as reduction in IL-1beta-induced IkappaBalpha phosphorylation at serine 32 residue preincubated for 1 hr followed by IL-1beta-stimulation and measured after 10 mins by NanoBiT cell-based immunoassay; details: time 70.0 min
[7] = system: Primary mammary epithelial cell; assay: Inhibition of IKK in human primary mammary epithelial cells assessed as reduction in TNFalpha-induced IkappaBalpha phosphorylation at serine 32 residue preincubated for 1 hr followed by TNFalpha-stimulation and measured after 10 mins by NanoBiT cell-based immunoassay; details: time 70.0 min
[8] = system: MCF7; assay: Inhibition of IKK in human MCF7 cells assessed as reduction in TNFalpha-induced total IkappaBalpha expression at 10 uM preincubated for 1 hr followed by TNFalpha-stimulation and measured after 10 mins by NanoBiT cell-based immunoassay; details: time 70.0 min
[9] = system: Ramos; assay: Inhibition of IKK in human Ramos cells assessed as reduction in IL-1beta-induced IkappaBalpha phosphorylation at serine 32 residue preincubated for 1 hr followed by IL-1beta-stimulation and measured after 10 mins by NanoBiT cell-based immunoassay; details: time 70.0 min
[10] = system: Ramos; assay: Inhibition of IKK in human Ramos cells assessed as reduction in TNFalpha-induced IkappaBalpha phosphorylation at serine 32 residue preincubated for 1 hr followed by TNFalpha-stimulation and measured after 10 mins by NanoBiT cell-based immunoassay; details: time 70.0 min
[11] = system: HeLa; assay: Inhibition of IKK in human HeLa cells assessed as reduction in IL-1beta-induced IkappaBalpha phosphorylation at serine 32 residue preincubated for 1 hr followed by IL-1beta-stimulation and measured after 10 mins by NanoBiT cell-based immunoassay; details: time 70.0 min
[12] = system: MCF7; assay: Inhibition of IKK in human MCF7 cells assessed as reduction in IL-1beta-induced IkappaBalpha phosphorylation at serine 32 residue preincubated for 1 hr followed by IL-1beta-stimulation and measured after 10 mins by NanoBiT cell-based immunoassay; details: dose 10.0 µM, time 70.0 min
[13] = system: MCF7; assay: Inhibition of IKK in human MCF7 cells assessed as reduction in TNFalpha-induced IkappaBalpha phosphorylation at serine 32 residue at 10 uM preincubated for 1 hr followed by TNFalpha-stimulation and measured after 10 mins by NanoBiT cell-based immunoassay; details: time 70.0 min
[14] = system: MCF7; assay: Inhibition of PI3K in human MCF7 cells assessed as reduction in insulin-induced AKT T308 phosphorylation preincubated for 1 hr followed by insulin stimulation and measured after 10 mins by NanoBiT cell-based immunoassay; details: time 70.0 min
[15] = Effect on total AKT expression in human MCF7 cells at 20 uM measured after 1 hr by NanoBiT cell-based immunoassay; format: toxicity; details: mcf7, 1 h
Procedure, shortened: (§1)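 MCF-7 cells, 50,000/well, were held overnight without serum. They were pretreated 1 h with 20 µM inhibitor, then given insulin (1 µM, 10 min). After 20 min digitonin lysis with protease/phosphatase inhibitors, AKT S473 phosphorylation (20) or total AKT (1) was read by NanoBiT immunoassay (antibody mix 90 min, 23 °C; Nano-Glo luminescence). Means ± S.E.M., n = 3 technical replicates.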

[16] = system: MCF7; assay: Inhibition of PI3K in human MCF7 cells assessed as reduction in insulin-induced AKT S473 phosphorylation preincubated for 1 hr followed by insulin stimulation and measured after 10 mins by NanoBiT cell-based immunoassay; details: time 70.0 min
Procedure, shortened: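 For this dose–response, serum-starved MCF-7 cells (50,000/well, overnight without serum) were pretreated 1 h with a concentration series of inhibitor, then stimulated with insulin (1 µM, 10 min). p-AKT S473 was measured by NanoBiT immunoassay: digitonin lysis 20 min, primary pair plus NanoBiT secondaries 90 min at 23 °C, Nano-Glo luminescence. IC50 was derived from the titration.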

[17] = system: MCF7; assay: Inhibition of PI3K in human MCF7 cells assessed as reduction in IGF1-induced AKT S473 phosphorylation preincubated for 1 hr followed by IGF1 stimulation and measured after 10 mins by NanoBiT cell-based immunoassay; details: time 70.0 min
[18] = system: MCF7; assay: Inhibition of PI3K in human MCF7 cells assessed as reduction in insulin-induced AKT S473 phosphorylation at 20 uM preincubated for 1 hr followed by insulin stimulation and measured after 10 mins by NanoBiT cell-based immunoassay; details: time 70.0 min; procedure, shortened: as §1
[19] = Effect on total STAT3 expression in human A-431 cells at 1 uM measured after 1 hr by NanoBiT cell-based immunoassay; format: toxicity; details: a-431, 1 h
Procedure, shortened: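 A431 cells, 50,000/well, were kept overnight in serum-free medium. […] Total STAT3 was measured by NanoBiT immunoassay after 20 min digitonin lysis (antibody mix 90 min, 23 °C; Nano-Glo luminescence). Means ± S.E.M., n = 3 technical replicates.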

[20] = target: T1, Retinoblastoma-associated protein (Homo sapiens) (UniProt P06400); assay: Inhibition of RB protein in human MCF7 cells assessed as reduction in EGF-induced Rb phosphorylation at Ser780 residue by NanoBiT cell-based immunoassay
T1 sequence (whole entry): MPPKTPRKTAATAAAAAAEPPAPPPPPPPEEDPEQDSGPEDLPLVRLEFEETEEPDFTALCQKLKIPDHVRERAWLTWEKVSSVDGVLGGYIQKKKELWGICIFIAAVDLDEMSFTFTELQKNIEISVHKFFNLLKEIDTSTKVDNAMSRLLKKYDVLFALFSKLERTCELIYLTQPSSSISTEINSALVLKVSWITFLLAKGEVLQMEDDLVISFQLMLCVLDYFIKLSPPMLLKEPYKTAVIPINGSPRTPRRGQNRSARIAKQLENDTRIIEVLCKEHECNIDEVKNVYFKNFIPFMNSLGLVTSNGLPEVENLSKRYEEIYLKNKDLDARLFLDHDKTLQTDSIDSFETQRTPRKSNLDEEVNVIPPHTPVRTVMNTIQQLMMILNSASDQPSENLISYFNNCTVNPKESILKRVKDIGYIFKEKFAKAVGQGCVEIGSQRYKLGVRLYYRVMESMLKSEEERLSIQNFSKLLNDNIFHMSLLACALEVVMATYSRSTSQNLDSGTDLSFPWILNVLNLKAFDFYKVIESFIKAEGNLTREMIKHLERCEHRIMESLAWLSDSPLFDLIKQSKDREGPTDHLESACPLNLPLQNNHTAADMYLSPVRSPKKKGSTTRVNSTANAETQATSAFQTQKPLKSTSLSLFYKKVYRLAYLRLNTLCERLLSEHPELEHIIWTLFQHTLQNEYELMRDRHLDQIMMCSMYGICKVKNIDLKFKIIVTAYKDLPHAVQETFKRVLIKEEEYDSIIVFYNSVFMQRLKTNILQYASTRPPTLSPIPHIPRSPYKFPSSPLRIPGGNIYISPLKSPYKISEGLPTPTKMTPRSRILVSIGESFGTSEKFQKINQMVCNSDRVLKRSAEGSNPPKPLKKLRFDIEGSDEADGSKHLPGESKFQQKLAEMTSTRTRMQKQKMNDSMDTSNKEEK

[21] = target: T1, Retinoblastoma-associated protein (Homo sapiens); assay: Inhibition of RB protein in human MCF7 cells assessed as reduction in 17beta-estradiol-induced Rb phosphorylation at Ser780 residue by NanoBiT cell-based immunoassay
[22] = target: T1, Retinoblastoma-associated protein (Homo sapiens); assay: Inhibition of RB protein in human MCF7 cells assessed as reduction in EGF-induced Rb phosphorylation at Ser807/811 residue by NanoBiT cell-based immunoassay
[23] = target: T1, Retinoblastoma-associated protein (Homo sapiens); assay: Inhibition of RB protein in human MCF7 cells assessed as reduction in 17beta-estradiol-induced Rb phosphorylation at Ser807/811 residue by NanoBiT cell-based immunoassay

With `O=C(c1ccc(Nc2nccc(-c3cc4ccccc4s3)n2)cc1)N1CCC(N2CCCC2)CC1` the inhibition [1] was “Active”, the inhibition [2] was “Active” and the inhibition [3] was “Dose-Dependent Effect”. The inhibition [4] was “Active”, the inhibition [5] was “inactive” and the inhibition [6] was “Active”. The inhibition [7] was “Active”, the inhibition [8] was “Active” and the inhibition [9] was “Active”. The inhibition [10] was “Active”, the inhibition [11] was “Active” and the inhibition [12] was “Active”. For the same molecule, the inhibition [13] was “Active”.
With `O=c1cc(N2CCOCC2)oc2c(-c3ccccc3)cccc12` [LY-294002] the inhibition [14] was “Active”, the Activity [15] was “Non-Toxic” and the inhibition [16] was “Dose-Dependent Effect”. The inhibition [17] was “Active” and the inhibition [18] was “Active”.
With `N#CC[C@H](C1CCCC1)n1cc(-c2ncnc3[nH]ccc23)cn1` [RUXOLITINIB] the Activity [19] was “Non-Toxic”.
With `CCN(CC)C(=O)c1ccc(Nc2nc(OCC3CCCCC3)c3nc[nH]c3n2)cc1` the inhibition [20] was “Active”, the inhibition [21] was “Active” and the inhibition [22] was “Active”. The inhibition [23] was “Active”.
